# According to ChEMBL document CHEMBL3085713, “Facile preparation of tetrahydro-5H-pyrido[1,2,3-de]-1,4-benzoxazines via reductive cyclization of 2-(8-quinolinyloxy)ethanones and their antioxidant activity” (Bioorg Med Chem Lett, 2013):
# Experiments:
# [1] = Antioxidant activity assessed as ABTS free radical scavenging activity after 3 mins by spectrophotometry; assay type: functional
# Summary of the method: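 ABTS (2 mM stock in PBS, pH 7.4) reacted with 70 mM K2S2O8, left in dark at room temperature 15-16 h, then diluted with PBS to absorbance 0.70 ± 0.03 at 734 nm. Sample in DMSO (0.1 mL, range of concentrations) mixed with 1.9 mL radical solution; absorbance read at ambient temperature after 3 min, PBS blank. Scavenging % vs sample-free control; triplicate means; IC50 = concentration scavenging 50%.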
# [2] = tested on: Radical scavenging activity; assay: Antioxidant activity assessed as DPPH free radical scavenging activity after 30 mins by spectrophotometry; assay type: functional
# Summary of the method: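 Sample in DMSO (0.1 mL, range of concentrations) added to 1.9 mL of 0.004% (w/v) DPPH radical in ethanol; incubated at 37 °C, absorbance read at 517 nm after 30 min. Scavenging % = (A control − A test)/A control × 100, control lacking sample. Triplicate, means used; IC50 taken as concentration scavenging 50% of radicals.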
Structure (SMILES),IC50 [1],IC50 [2]
COc1ccc(C2COc3cccc4c3N2CCC4)cc1 (stereo not given),26.7 µM,64.5 µM
c1cc2c3c(c1)OCC(c1ccc4ccccc4c1)N3CCC2 (stereo not given),62.2 µM,98.3 µM
CC1Oc2cccc3c2N(CCC3)C1c1ccccc1 (stereo not given),62.4 µM,95.4 µM
c1csc(C2COc3cccc4c3N2CCC4)c1 (stereo not given),20.2 µM,56.3 µM
Cc1cc(C(C)(C)C)c(O)c(C(C)(C)C)c1 [BUTYLATED HYDROXYTOLUENE],32.1 µM,63.1 µM
c1cc2c3c(c1)OCC(c1cccc4ccccc14)N3CCC2 (stereo not given),52.4 µM,75.2 µM
O=C1O[C@H]([C@@H](O)CO)C(O)=C1O [ASCORBIC ACID],18.3 µM,49.7 µM
c1cc2c3c(c1)OCC(c1ccc4c(c1)OCO4)N3CCC2 (stereo not given),42.5 µM,78.3 µM
Nc1cccc(C2COc3cccc4c3N2CCC4)c1 (stereo not given),17.8 µM,52.3 µM
COc1cccc(C2COc3cccc4c3N2CCC4)c1 (stereo not given),9.3 µM,44.6 µM
COc1ccc(C2COc3cccc4c3N2CCC4)cc1OC (stereo not given),28.4 µM,75.5 µM
Cc1ccc(C2COc3cccc4c3N2CCC4)cc1 (stereo not given),48.4 µM,98.4 µM
Nc1ccc(C2COc3cccc4c3N2CCC4)cc1 (stereo not given),10 µM,45 µM
c1ccc(C2COc3cccc4c3N2CCC4)cc1 (stereo not given),38.3 µM,78.8 µM
COc1ccccc1C1COc2cccc3c2N1CCC3 (stereo not given),15.3 µM,45.4 µM
